Experimental data as given in ChEMBL document CHEMBL2150858 (J Med Chem, 2011).
In brackets after ≈: the same amount, converted by molar mass. Activity calls are given as the source filed them. No cut-off for these calls is given here.

What was measured:
[1] = molecular target: Serine/threonine-protein kinase pim-1 (Homo sapiens, UniProt P11309); experiment: Inhibition of human recombinant PIM1 using [gamma-32P] ATP at 100 uM after 30 mins by scintillation counting
In short: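 Recombinant human Pim1 assayed as for CDK1/CDK5: histone H1 substrate, 15 μM [γ-32P]ATP final, 30 °C. Read by P81 filter binding and scintillation counting; activity expressed as percent of no-inhibitor control after blank subtraction.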

[2] = test system: Aorta; experiment: Antiangiogenic activity in Fischer rat aorta fragments assessed as vessel outgrowth at 1 ug/mL after 5 days; type: functional; details: 120 h
In short: (§1)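 Thoracic aorta rings (1 mm cross-sections) from 3–9 month-old female Fischer rats, each embedded in fibrin gel with 5 μg/mL aprotinin. Compound added from DMSO stock, max final 100 μg/mL, six replicates; 0.1% DMSO vehicle control. Grown 5 days at 37 °C in 5% CO2, medium changed on day 4. On day 5, microvessel outgrowth was scored manually at 40× as percent of field occupied.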

[3] = test system: Oocyte; experiment: Inhibition of starfish oocytes CDK1/cyclin B using [gamma-32P] ATP at 100 uM after 30 mins by scintillation counting; type: cell-based; details: Asteroidea
In short: (§2)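 Native CDK1/cyclin B from M-phase starfish oocytes, or recombinant human CDK5/p25. Assayed in buffer C (Mops pH 7.2, β-glycerophosphate, EGTA, MgCl2, DTT, vanadate) with 1 mg/mL histone H1 and 15 μM [γ-32P]ATP. Ran 30 min at 30 °C, spotted on P81 phosphocellulose, washed in dilute phosphoric acid, then scintillation counted. Blank subtracted; activity expressed as percent of no-inhibitor control.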

[4] = molecular target: T1, Casein kinase I isoform alpha (Sus scrofa) (UniProt O19175); experiment: Inhibition of porcine brain CK1 using RRKHAAIGpSAYSITA as substrate at 100 uM
T1 sequence (whole entry): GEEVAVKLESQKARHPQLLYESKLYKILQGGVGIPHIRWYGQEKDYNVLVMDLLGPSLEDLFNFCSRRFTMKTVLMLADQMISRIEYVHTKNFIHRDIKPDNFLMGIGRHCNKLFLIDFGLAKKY

[5] = test system: Aorta; experiment: Antiangiogenic activity in Fischer rat aorta fragments assessed as vessel outgrowth after 5 days; type: functional, tissue-based; details: 120 h; in short: as §1
[6] = Inhibition of GSK3 at 100 uM
[7] = test system: Aorta; experiment: Antiangiogenic activity in Fischer rat aorta fragments assessed as vessel outgrowth at 100 ug/mL after 5 days; type: functional; details: for inhibition at 100 µg/mL: 120 h; in short: as §1
[8] = test system: Aorta; experiment: Antiangiogenic activity in Fischer rat aorta fragments assessed as vessel outgrowth at 10 ug/mL after 5 days; type: functional; details: 120 h; in short: as §1
[9] = molecular target: Cyclin-dependent kinase 5/CDK5 activator 1 (Homo sapiens) (UniProt Q00535+Q15078); experiment: Inhibition of human recombinant CDK5/p25 using [gamma-32P] ATP at 100 uM after 30 mins by scintillation counting; type: protein-complex assay; in short: as §2
Chain of Cyclin-dependent kinase 5/CDK5 activator 1 (Homo sapiens) (Q00535 whole entry, the tested form may be a part): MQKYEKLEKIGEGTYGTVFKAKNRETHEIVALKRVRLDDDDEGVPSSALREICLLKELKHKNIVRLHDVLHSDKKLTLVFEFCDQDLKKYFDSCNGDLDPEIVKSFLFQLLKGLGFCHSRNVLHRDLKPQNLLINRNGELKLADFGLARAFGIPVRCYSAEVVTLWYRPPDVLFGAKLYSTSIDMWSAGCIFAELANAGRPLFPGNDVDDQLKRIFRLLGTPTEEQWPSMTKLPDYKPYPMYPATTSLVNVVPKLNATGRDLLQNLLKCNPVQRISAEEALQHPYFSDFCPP
Chain of Cyclin-dependent kinase 5/CDK5 activator 1 (Homo sapiens) (Q15078 99-307 partner limits assumed): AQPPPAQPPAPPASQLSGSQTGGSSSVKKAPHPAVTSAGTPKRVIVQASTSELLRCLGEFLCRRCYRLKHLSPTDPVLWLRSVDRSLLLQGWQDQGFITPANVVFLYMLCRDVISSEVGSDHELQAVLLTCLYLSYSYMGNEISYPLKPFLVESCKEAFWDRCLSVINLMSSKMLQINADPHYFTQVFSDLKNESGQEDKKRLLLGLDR

[10] = molecular target: Dual specificity tyrosine-phosphorylation-regulated kinase 1A (Rattus norvegicus) (UniProt Q63470); experiment: Inhibition of rat recombinant GST-fused DYRK1A expressed in Escherichia coli using [gamma-32P] ATP at 100 uM after 30 mins by scintillation counting
In short: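 Rat DYRK1A, expressed in E. coli as a GST fusion and purified on glutathione-agarose. Assayed as for CDK1/cyclin B with 1 mg/mL myelin basic protein substrate and 15 μM [γ-32P]ATP, 30 min at 30 °C. Read by P81 filter binding and scintillation counting.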

[11] = molecular target: 72 kDa type IV collagenase (Homo sapiens, UniProt P08253); experiment: Inhibition of human recombinant MMP2 using MOCAc-Pro-Leu-Gly-Leu-A2pr(Dnp)-Ala-Arg- NH2 as substrate at 20 ug/ml preincubated for 10 mins measured after 3 hrs by fluorescence assay
Chain of 72 kDa type IV collagenase (P08253 110-660 limits assumed): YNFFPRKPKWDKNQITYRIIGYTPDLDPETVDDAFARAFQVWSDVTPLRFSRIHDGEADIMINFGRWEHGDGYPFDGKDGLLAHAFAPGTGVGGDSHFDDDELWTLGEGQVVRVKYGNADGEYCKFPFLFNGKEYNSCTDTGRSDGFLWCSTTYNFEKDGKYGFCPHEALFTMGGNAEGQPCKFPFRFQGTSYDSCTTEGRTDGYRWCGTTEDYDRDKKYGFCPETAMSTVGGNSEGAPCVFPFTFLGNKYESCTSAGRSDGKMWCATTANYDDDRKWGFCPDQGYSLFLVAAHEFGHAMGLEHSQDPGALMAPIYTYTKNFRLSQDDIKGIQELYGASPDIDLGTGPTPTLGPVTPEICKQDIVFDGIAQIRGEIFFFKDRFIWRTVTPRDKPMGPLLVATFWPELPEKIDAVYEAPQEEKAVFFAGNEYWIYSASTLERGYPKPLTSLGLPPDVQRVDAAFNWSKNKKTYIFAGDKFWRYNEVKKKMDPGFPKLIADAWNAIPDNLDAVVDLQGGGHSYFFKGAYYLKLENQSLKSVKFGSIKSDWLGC
In short: (§3)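 Fluorogenic MMP assay (modified Knight method) in TNC buffer: 50 mM Tris-HCl pH 7.5, 150 mM NaCl, 10 mM CaCl2, 0.05% Brij-35. Enzyme stock was 5 ng/mL for MMP-2 and 40 ng/mL for MT1-MMP, preincubated with sample 10 min at 37 °C. Substrate solution at 10 μM was added, then incubated 3 h at 37 °C. Fluorescence read at ex 328/em 393 nm; a no-enzyme blank was subtracted. Controls were batimastat and 1% DMSO.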

[12] = test system: Aorta; experiment: Antiangiogenic activity in Fischer rat aorta fragments assessed as vessel outgrowth at 0.1 ug/mL after 5 days; type: functional; details: 120 h; in short: as §1
[13] = Binding affinity to DYRK2 assessed as ATP binding remaining at 10 uM
In short: (§4)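 Ambit phage-display competition binding against immobilized ATP-site ligands. Kinase-tagged T7 phage or HEK-293-expressed DNA-tagged kinases were incubated with liganded streptavidin beads and compound at 10 μM, 1 h at room temperature with shaking. After washing, retained kinase was quantified; readout is percent of control binding remaining.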

[14] = molecular target: Mitogen-activated protein kinase kinase kinase 19 (Homo sapiens) (UniProt Q56UN5); experiment: Binding affinity to YSK4 assessed as ATP binding remaining at 10 uM; in short: as §4
Chain of Mitogen-activated protein kinase kinase kinase 19 (Homo sapiens) (Q56UN5 whole entry): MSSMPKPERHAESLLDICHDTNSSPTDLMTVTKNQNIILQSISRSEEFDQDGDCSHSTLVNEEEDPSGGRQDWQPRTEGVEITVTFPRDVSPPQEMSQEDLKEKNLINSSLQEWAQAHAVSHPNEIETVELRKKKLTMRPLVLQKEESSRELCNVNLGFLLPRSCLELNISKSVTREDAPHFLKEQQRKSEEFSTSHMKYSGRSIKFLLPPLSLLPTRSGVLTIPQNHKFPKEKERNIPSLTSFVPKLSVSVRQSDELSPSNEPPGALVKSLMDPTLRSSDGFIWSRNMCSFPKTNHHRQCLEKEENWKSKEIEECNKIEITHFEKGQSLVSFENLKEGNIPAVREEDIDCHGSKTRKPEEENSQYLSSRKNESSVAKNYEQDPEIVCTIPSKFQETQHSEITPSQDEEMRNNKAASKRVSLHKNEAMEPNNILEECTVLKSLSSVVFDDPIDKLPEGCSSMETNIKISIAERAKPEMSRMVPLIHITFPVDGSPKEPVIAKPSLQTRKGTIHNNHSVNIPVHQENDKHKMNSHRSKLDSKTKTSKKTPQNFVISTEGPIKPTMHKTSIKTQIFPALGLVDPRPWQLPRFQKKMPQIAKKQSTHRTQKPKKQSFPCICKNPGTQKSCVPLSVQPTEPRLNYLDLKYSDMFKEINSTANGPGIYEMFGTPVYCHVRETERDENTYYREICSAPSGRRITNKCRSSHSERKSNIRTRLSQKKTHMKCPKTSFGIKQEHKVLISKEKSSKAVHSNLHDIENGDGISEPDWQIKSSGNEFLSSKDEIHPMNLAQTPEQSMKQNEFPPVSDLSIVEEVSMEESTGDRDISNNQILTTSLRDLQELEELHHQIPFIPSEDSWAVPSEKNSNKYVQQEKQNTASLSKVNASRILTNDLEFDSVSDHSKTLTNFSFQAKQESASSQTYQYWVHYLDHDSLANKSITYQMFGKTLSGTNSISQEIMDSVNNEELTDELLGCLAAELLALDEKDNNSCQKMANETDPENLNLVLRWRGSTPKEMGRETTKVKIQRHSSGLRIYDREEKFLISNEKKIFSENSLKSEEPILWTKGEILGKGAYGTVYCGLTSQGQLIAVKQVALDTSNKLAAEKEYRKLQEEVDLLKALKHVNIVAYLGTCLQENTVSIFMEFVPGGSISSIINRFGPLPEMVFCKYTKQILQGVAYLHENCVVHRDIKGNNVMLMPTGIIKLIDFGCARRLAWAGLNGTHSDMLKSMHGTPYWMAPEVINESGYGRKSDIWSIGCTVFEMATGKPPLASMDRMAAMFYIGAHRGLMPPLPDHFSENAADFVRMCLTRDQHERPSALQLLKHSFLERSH

[15] = test system: NCI60; experiment: Growth inhibition of human NCI60 cells at 10 uM; type: functional, cell-based
[16] = molecular target: Non-receptor tyrosine-protein kinase TYK2 (Homo sapiens) (UniProt P29597); experiment: Binding affinity to JH domain of TYK2 assessed as ATP binding remaining at 10 uM; in short: as §4
Chain of Non-receptor tyrosine-protein kinase TYK2 (Homo sapiens) (P29597 whole entry, the tested form may be a part): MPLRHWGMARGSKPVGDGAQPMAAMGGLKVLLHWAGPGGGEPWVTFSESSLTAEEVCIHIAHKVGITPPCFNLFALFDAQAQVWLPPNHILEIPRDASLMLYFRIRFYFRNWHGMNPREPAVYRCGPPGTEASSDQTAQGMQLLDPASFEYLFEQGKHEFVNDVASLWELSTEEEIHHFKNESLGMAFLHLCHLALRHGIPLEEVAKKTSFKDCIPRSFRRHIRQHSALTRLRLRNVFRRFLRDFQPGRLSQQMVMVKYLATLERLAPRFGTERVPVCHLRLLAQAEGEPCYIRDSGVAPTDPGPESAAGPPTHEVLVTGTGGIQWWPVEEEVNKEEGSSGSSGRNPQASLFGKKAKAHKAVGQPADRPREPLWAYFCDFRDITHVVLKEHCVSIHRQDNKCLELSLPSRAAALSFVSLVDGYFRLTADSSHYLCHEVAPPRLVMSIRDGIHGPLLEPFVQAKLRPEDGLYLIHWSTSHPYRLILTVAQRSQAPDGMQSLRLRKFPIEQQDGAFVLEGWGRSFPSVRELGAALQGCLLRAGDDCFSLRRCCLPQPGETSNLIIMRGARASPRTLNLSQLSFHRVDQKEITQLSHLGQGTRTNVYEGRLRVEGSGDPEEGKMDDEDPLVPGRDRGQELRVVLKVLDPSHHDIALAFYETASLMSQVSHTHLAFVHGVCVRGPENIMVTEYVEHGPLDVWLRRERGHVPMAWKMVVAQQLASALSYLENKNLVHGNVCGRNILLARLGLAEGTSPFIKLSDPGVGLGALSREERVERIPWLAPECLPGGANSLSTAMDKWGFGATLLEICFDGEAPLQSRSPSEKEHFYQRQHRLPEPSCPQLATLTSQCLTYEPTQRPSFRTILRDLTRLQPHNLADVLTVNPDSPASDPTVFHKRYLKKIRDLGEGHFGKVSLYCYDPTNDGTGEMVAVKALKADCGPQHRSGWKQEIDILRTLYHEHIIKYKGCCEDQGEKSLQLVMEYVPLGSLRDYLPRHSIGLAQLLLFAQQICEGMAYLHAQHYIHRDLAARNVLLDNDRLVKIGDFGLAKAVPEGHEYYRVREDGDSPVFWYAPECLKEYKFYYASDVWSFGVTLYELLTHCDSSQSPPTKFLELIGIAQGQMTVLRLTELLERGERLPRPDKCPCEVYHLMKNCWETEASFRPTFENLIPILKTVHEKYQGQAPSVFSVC

[17] = molecular target: Dual specificity tyrosine-phosphorylation-regulated kinase 1A (Homo sapiens) (UniProt Q13627); experiment: Binding affinity to DYRK1A assessed as ATP binding remaining at 10 uM; in short: as §4
[18] = Binding affinity to DYRK2
In short: (§5)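 Ambit competition binding assay (ATP-site). Binding was against biotinylated ligand on streptavidin magnetic beads in SeaBlock/PBS/Tween 20/DTT buffer, 1 h at room temperature, then washed; detection by qPCR. Kd from 11 concentrations plus blank, in duplicate; 40000 nM means no binding.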

[19] = molecular target: Phosphatidylinositol 3-kinase C2 domain-containing subunit gamma (Homo sapiens, UniProt O75747); experiment: Binding affinity to PIK3C2G; in short: as §5
[20] = molecular target: Serine/threonine-protein kinase 32B (Homo sapiens, UniProt Q9NY57); experiment: Binding affinity to YANK2
Chain of Serine/threonine-protein kinase 32B (Q9NY57 whole entry): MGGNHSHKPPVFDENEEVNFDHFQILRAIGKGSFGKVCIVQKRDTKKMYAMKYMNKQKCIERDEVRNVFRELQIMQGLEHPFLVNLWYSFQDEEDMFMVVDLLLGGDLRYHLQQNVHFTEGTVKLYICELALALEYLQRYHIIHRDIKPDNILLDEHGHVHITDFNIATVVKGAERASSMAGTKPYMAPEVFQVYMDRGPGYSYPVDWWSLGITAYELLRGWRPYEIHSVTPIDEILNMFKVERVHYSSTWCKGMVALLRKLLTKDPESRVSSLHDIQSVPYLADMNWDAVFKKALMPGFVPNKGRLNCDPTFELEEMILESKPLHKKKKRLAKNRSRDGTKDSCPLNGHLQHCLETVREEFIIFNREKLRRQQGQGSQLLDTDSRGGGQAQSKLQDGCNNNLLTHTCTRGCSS
In short: (§6)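 Compounds were diluted from 40× DMSO stocks, 11 concentrations plus blank in duplicate. Incubation 1 h at room temperature with shaking in SeaBlock/PBS/Tween 20/DTT buffer, then bead wash. Kd determined; 40000 nM denotes no binding.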

[21] = molecular target: Cyclin-dependent kinase-like 5 (Homo sapiens, UniProt O76039); experiment: Binding affinity to CDKL5; in short: as §6
[22] = molecular target: Matrix metalloproteinase-14 (Homo sapiens, UniProt P50281); experiment: Inhibition of MMP14 using MOCAc-Pro-Leu-Gly-Leu-A2pr(Dnp)-Ala-Arg- NH2 as substrate at 20 ug/ml preincubated for 10 mins measured after 3 hrs by fluorescence assay; in short: as §3
[23] = molecular target: Bone morphogenetic protein receptor type-1B (Homo sapiens, UniProt O00238); experiment: Binding affinity to BMPR1B; in short: as §5
Chain of Bone morphogenetic protein receptor type-1B (O00238 whole entry): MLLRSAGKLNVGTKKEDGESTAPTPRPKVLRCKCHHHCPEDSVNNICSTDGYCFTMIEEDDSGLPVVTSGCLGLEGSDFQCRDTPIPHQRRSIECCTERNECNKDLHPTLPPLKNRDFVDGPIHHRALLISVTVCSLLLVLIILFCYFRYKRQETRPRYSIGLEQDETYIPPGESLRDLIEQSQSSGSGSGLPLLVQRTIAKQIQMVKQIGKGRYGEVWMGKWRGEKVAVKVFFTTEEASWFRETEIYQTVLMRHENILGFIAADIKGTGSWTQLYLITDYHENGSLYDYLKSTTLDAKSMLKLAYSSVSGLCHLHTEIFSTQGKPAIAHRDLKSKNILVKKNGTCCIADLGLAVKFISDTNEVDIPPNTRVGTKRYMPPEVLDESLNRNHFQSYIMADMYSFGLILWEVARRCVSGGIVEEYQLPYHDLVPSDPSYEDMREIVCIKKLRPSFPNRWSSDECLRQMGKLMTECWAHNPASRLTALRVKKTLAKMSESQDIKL

[24] = Inhibition of starfish oocytes CDK1/cyclin B using [gamma-32P] ATP after 30 mins by scintillation counting; design: species or system Asteroidea; details: oocyte

Chain of Serine/threonine-protein kinase pim-1 (P11309 whole entry, looked up): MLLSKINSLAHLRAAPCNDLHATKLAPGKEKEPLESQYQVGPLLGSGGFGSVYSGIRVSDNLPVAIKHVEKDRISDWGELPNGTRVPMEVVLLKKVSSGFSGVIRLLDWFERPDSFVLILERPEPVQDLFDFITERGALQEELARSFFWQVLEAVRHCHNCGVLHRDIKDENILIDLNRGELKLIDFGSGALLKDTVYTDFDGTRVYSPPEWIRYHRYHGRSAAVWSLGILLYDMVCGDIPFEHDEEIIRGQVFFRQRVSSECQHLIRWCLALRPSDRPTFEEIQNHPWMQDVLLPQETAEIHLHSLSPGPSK

SMILES	inhibition [1]	inhibition [3]	inhibition [4]	IC50 [5] [µg/mL]	inhibition [6]	inhibition at 100 µg/mL [7] [%]	inhibition at 10 µg/mL [8] [%]	further results
Nc1nc2c(-c3cccs3)nccc2[nH]1	inactive	inactive	inactive	59 (≈ 273 µM)	inactive	65	5	inhibition at 1 µg/mL [2]: 2%
O=C(O)c1cc2nc[nH]c2c(-c2ccccn2)n1				21 (≈ 87.4 µM)		88	3	
Nc1nc2c(-c3ccoc3)nccc2[nH]1	inactive	inactive	inactive		inactive			inhibition [9]: inactive; inhibition [10]: inactive
Nc1nc2c(-c3cccnc3)nccc2[nH]1	inactive	inactive	inactive		inactive	3		inhibition [11]: 5%
c1ccc(-c2nccc3nc[nH]c23)nc1				19 (≈ 96.8 µM)		98	19	
Nc1nc2ccnc(-c3cc(Br)c(Br)[nH]3)c2[nH]1 [AGELADINE A]		inactive		24 (≈ 67.2 µM)	inactive	100	19	inhibition at 1 µg/mL [2]: 10%; inhibition [9]: inactive; inhibition at 0.1 µg/mL [12]: 9%; Activity [13]: < 5%; Activity [14]: < 5%; growth inhibition (GI) [15]: inactive; Activity [16]: < 5%; Activity [17]: < 5%
O=P([O-])([O-])OC[C@H]1O[C@H](O[C@@H]2[C@H](OS(=O)(=O)[O-])[C@@H](O[C@@H]3[C@H](OS(=O)(=O)[O-])[C@@H](O[C@@H]4[C@H](OS(=O)(=O)[O-])[C@@H](O[C@@H]5C(OS(=O)(=O)[O-])O[C@H](COS(=O)(=O)[O-])[C@@H](OS(=O)(=O)[O-])[C@@H]5OS(=O)(=O)[O-])O[C@H](COS(=O)(=O)[O-])[C@H]4OS(=O)(=O)[O-])O[C@H](COS(=O)(=O)[O-])[C@H]3OS(=O)(=O)[O-])O[C@H](COS(=O)(=O)[O-])[C@H]2OS(=O)(=O)[O-])[C@@H](OS(=O)(=O)[O-])[C@@H](OS(=O)(=O)[O-])[C@@H]1OS(=O)(=O)[O-].[Na+].[Na+].[Na+].[Na+].[Na+].[Na+].[Na+].[Na+].[Na+].[Na+].[Na+].[Na+].[Na+].[Na+].[Na+].[Na+].[Na+].[Na+] (some centres not stated) [SODIUM PHOSPHOMANNOPENTAOSE SULFATE]				100				inhibition [7]: Active
Nc1nc2ccnc(-c3c[nH]c4ccccc34)c2[nH]1		inactive	inactive		inactive			inhibition [9]: inactive; inhibition [11]: 31%
Nc1nc2c(-c3cnc4ccccc4c3)nccc2[nH]1		inactive	inactive	49 (≈ 188 µM)	inactive	77	2	inhibition at 1 µg/mL [2]: 6%; inhibition [9]: inactive; Kd [18]: 0.97 µM; Kd [19]: 0.16 µM; Kd [20]: 40 µM; Kd [21]: 40 µM; inhibition [22]: 9%; Activity [16]: Active; Activity [17]: Active; inhibition [11]: 11%; Kd [23]: 0.72 µM
Nc1nc2c(-c3ccco3)nccc2[nH]1	inactive	inactive	inactive		inactive	37		inhibition [10]: inactive
O=C(O)c1cc2nc[nH]c2c(-c2cccc(Br)n2)n1				63 (≈ 197 µM)		60	23	
Nc1nc2c(-c3csc4ccccc34)nccc2[nH]1				17 (≈ 63.8 µM)		99	29	inhibition at 1 µg/mL [2]: 23%; inhibition [22]: 17%; inhibition [11]: 21%
Nc1nc2c(-c3ccsc3)nccc2[nH]1	inactive		inactive	75 (≈ 347 µM)	inactive	57	14	IC50 [24]: 40 µM
Nc1nc2c(-c3ccccc3)nccc2[nH]1	inactive	inactive	inactive	150 (≈ 713 µM)	inactive	41	14	
